The target of this assay is Delta-type opioid receptor (Mus musculus, UniProt P32300). In words: Antagonist activity against delta opioid receptor in mouse vas deferens assessed as effect on deltorphin 2-induced contraction. In kind it is functional, tissue-based. The note with it: read-out: pA2 (converted). Put shortly: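 pA2 was measured against the δ agonist deltorphin II in mouse vas deferens and determined by the Kosterlitz and Watt method.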

Non-standard residues stand in square brackets, D forms with d. Residues, ends and D or L forms follow the SMILES beside them. Dmt = Cc1cc(O)cc(C)c1C[C@H](N)C(=O)O; Tic = O=C(O)[C@@H]1Cc2ccccc2CN1

Chain of Delta-type opioid receptor (P32300 whole entry): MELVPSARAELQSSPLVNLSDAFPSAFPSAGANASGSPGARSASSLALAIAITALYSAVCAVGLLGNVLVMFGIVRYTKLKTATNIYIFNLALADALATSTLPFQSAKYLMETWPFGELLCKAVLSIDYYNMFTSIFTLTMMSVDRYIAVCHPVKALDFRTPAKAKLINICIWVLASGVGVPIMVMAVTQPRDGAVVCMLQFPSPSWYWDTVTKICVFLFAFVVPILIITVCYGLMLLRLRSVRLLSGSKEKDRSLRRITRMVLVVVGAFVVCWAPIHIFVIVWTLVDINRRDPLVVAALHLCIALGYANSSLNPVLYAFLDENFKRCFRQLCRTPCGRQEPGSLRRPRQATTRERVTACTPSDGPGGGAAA

Regarding `Cc1cc(O)cc(C)c1C[C@H](N)C(=O)N1Cc2ccccc2C[C@H]1C(=O)N[C@@H](Cc1ccccc1)C(=O)N[C@@H](Cc1ccccc1)C(=O)O` (H-[Dmt][Tic]FF-OH), the Kb is 0.2 nM.

(Values after ChEMBL document CHEMBL1153516, “Influence of the side chain next to C-terminal benzimidazole in opioid pseudopeptides containing the Dmt-Tic pharmacophore” (J Med Chem, 2009).)
